Published values collected from several papers.
Protocols differ between the studies behind these lines.
Target: Tyrosine-protein kinase Blk (BLK, Homo sapiens, UniProt P51451)

O=C1Nc2ccc(Cl)cc2C1=Cc1cc(Cl)c(O)c(Cl)c1
remaining signal (cell-free assay; 0.5 µM): 102%

O=C(Nc1cnn(-c2csc(C(=O)NC3COC3)c2)c1)Nc1ccccc1Cl
remaining activity (enzyme activity; inhibitor; 5 µM): 79.2%

O=c1cc(-c2cccc3c2Sc2ccccc2S3)oc(N2CCOCC2)c1
remaining activity (enzyme activity; inhibitor; 0.5 µM): 96.2%

COc1cc2ncnc(Nc3ccc(Oc4ccccc4)c(C)c3C)c2cc1OC
inhibition (enzyme activity; inhibitor; 1 µM): 71%

CN1CC(Oc2cnc(C#N)cc2-c2ccn3nc(NC(=O)C4CC4)cc3c2)C1
inhibition (enzyme activity; inhibitor; 1 µM): 28%

CC(C)(C)c1nc2c(s1)c1nc(N)ncc1c1ccc(NS(=O)(=O)c3c(F)cccc3F)c(F)c12
remaining activity (enzyme activity; inhibitor; radiometric; 1 µM): 52%

CNC(=O)c1cc2c(Oc3ccc(NC(=O)C4(C(=O)Nc5ccc(F)cc5)CC4)cc3)ccnc2cc1OC
inhibition (enzyme activity; inhibitor; radiometric; 1 µM): 94%

Nc1c(C(=O)NCc2ccc(C(=O)NCCCC3CCCCC3)cc2)cnn1-c1ccccc1
remaining binding (cell-free assay; competition with immobilised ligand; 0.1 µM): 81%

COc1cc(Cl)c(C(=O)N[C@@H](CN[C@H]2CC[C@@H](N)CC2)Cc2ccc(C#N)cc2)cc1-c1ccc(CN[C@H](C)c2ccc(C)cc2)o1
remaining activity (enzyme activity; inhibitor; 1 µM): 80%

COc1ccc2cc(OCC3(C(=O)O)CN(C(=O)c4ccc(F)cc4)C3)ccc2c1
remaining binding (cell-free assay; competition with immobilised ligand; 1 µM): 93%

C=CC(=O)Nc1cc(Nc2nccc(Nc3cc(Cl)c(F)cc3C(C)(C)O)n2)c(OC)cc1N1CC[C@@H](N(C)C)C1
inhibition (enzyme activity; inhibitor; 1 µM): 90%

CC/C(=N\NC(=O)NCc1cccc(O)c1)c1ccc(O)c(C)c1O
inhibition (enzyme activity; inhibitor; 0.1 µM): 6%

O=C(Nc1cccnn1)N1CC(C/C=C/c2cncc(Oc3ccc(C(F)(F)F)cn3)n2)C1
remaining binding (cell-free assay; competition with immobilised ligand; 1 µM): 65%

Nc1nc(Nc2ccc(S(N)(=O)=O)cc2)nn1C(=O)c1c(F)cccc1F
remaining signal (cell-free assay; 0.5 µM): 90.1%

CCC(=O)N[C@@H]1CC[C@H](C(=O)N(C)c2ccc(-c3nc4ccccc4o3)cc2)C1
remaining binding (cell-free assay; competition with immobilised ligand; 1 µM): 100%

CC(C)(O)[C@H]1CC[C@H](Nc2ccc3ncc(-c4cccc(C(F)(F)F)c4)n3n2)CC1
remaining activity (enzyme activity; inhibitor; 1 µM): 37.5%

N#Cc1ccc(Nc2ccc3[nH]c(=O)[nH]c3c2)c(Cl)c1
remaining binding (cell-free assay; competition with immobilised ligand; 1 µM): 97%

Nc1ncnc2occ(-c3ccc(NC(=O)Nc4cc(C(F)(F)F)ccc4F)cc3)c12
remaining signal (cell-free assay; 20 µM): 0.45%
